Here are results for 46 compounds from ChEMBL document CHEMBL1156003, “A strategy of employing aminoheterocycles as amide mimics to identify novel, potent and bioavailable soluble epoxide hydrolase inhibitors” (Bioorg Med Chem Lett, 2009).

Series [1] has as its target T1, Bifunctional epoxide hydrolase 2 (Homo sapiens, UniProt P34913).
T1 sequence (P34913 whole entry): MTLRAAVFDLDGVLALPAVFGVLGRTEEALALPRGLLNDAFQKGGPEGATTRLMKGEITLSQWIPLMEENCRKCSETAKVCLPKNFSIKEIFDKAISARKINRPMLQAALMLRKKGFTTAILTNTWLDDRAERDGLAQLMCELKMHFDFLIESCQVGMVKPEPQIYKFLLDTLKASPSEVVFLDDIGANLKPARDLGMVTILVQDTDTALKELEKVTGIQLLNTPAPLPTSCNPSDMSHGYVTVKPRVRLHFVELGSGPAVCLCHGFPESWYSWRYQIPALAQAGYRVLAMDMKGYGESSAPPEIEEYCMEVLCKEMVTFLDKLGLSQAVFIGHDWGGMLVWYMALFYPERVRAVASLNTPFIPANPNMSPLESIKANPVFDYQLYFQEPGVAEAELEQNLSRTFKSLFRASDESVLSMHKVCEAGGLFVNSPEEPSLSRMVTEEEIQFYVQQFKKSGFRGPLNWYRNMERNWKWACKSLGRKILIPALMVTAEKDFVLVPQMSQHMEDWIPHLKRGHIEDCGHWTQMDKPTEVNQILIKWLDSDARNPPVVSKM
The series is described as follows: Inhibition of human sEH. In a few lines:
(§1)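 Human and rat sEH enzyme inhibition; values from one or two experiments, each in triplicate, within 20% deviation on repeat.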

Series [2] deals with T2, Bifunctional epoxide hydrolase 2 (Rattus norvegicus, UniProt P80299).
T2 sequence (P80299 whole entry): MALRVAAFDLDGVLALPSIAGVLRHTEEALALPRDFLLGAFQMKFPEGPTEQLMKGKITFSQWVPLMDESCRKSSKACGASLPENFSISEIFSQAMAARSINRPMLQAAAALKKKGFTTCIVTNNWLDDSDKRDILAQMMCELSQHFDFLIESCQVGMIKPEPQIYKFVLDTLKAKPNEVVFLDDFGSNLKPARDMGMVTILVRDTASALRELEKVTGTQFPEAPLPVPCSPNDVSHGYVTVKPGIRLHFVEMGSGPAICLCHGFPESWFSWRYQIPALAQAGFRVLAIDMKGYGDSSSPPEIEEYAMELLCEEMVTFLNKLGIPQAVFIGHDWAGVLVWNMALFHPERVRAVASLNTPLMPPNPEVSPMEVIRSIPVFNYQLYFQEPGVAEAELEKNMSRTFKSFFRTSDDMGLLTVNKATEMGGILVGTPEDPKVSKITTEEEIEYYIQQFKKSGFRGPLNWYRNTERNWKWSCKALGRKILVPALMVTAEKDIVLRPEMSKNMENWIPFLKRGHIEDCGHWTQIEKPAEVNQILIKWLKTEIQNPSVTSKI
The series is described as follows: Inhibition of rat sEH. The method, boiled down: as §1

Series [3] in a line: Oral bioavailability in rat at 2 mg/kg. It is filed as ADME, organism-based. The settings on record: in vivo. In a few lines: (§2)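 Rat PK: dosed at 1 mg/mL in ethanol/PEG/water (20:40:40); IV 1 mg/kg (n = 2), PO 2 mg/kg (n = 3). Blood levels measured by LC/MS/MS after acetonitrile protein precipitation.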
The nature of series [4]: Clearance in rat at 1 mg/kg, iv and 2 mg/kg, po. It is filed as ADME, organism-based. The conditions noted are these: in vivo. In a few lines:
as §2

Series [5] in a line: Volume of distribution at steady state in rat at 1 mg/kg, iv and 2 mg/kg, po. It is filed as ADME, organism-based. The settings on record: in vivo, read-out: Vdss. The method, boiled down:
as §2

Series [6] can be described thus: Half life at steady state in rat at 1 mg/kg, iv and 2 mg/kg, po. It is filed as ADME, organism-based. The conditions noted are these: in vivo. The method, boiled down: as §2
Series [7] concerns the target T1, Bifunctional epoxide hydrolase 2. The series is described as follows: Inhibition of human sEH assessed as DHET production in presence of 10% human serum.
The subject of series [8] is Plasma. Kind of series: Fraction unbound in rat plasma at 0.2 to 25 uM. It is filed as ADME, cell-free. The settings on record: in the assay text read “0.5 to 25 uM” for “0.2 to 25 uM”. The method, boiled down:
(§3)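 Free fraction measured with radiolabeled compound in human and rat plasma, compound at 0.5–25 μM.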

Series [9] deals with Plasma. The series is described as follows: Fraction unbound in human plasma at 0.2 to 25 uM. Type of series: ADME, cell-free. The settings on record: in the assay text read “0.5 to 25 uM” for “0.2 to 25 uM”. In a few lines:
as §3

As a reminder, the IC50 is the concentration that inhibits the measured activity by half. Usually bioavailability stands for dose-corrected exposure relative to a reference, in per cent. A word on the half-life: it is how long it takes for the measured level to halve. A lower half-life goes with rapid decline.

A value given as a limit tells only on which side of the number the result lay.

Consider `FC(F)(F)c1ccc(Nc2noc3cc(-c4ccc5[nH]ccc5c4)ccc23)cc1`, for which the values for the IC50 in [1] and in series [2] were 0.07 µM and 0.077 µM, respectively.

Take `FC(F)(F)c1ccc(Nc2noc3c(C(F)(F)F)nccc23)cc1`: the values for the IC50 in [1] and in series [2] were 0.019 µM and 0.3 µM, respectively.

With `Fc1ccccc1-c1ccc2c(Nc3ccc(C(F)(F)F)cc3)noc2c1`, the half-maximal inhibitory concentration (IC50) amounted to 0.091 µM in [1] and 0.055 µM in series [2].

As for `FC(F)(F)c1ccc(Nc2noc3c(C(F)(F)F)cccc23)nc1`, the IC50 in series [1] and in [2] was more than 10 µM each time.

With `c1ccc2c(Nc3noc4ccccc34)cccc2c1`, the IC50 in series [1] stood at 0.84 µM; in [2], 4.6 µM.

On to `FC(F)(F)c1ccc(Nc2noc3c(C(F)(F)F)cccc23)cn1`, for which the IC50 in [1] is 0.074 µM; in [2], 3.4 µM.

In [1], `FC(F)(F)c1ccc(CNc2cc(-c3ccccc3)on2)cc1` had a half-maximal inhibitory concentration (IC50) of 4.7 µM.

In the case of `Cc1cccnc1-c1ccc2c(Nc3ccc(C(F)(F)F)cc3)noc2c1`, the IC50 stood at 0.07 µM in series [1] and 0.29 µM in series [2].

Regarding `FC(F)(F)c1ccc(Nc2noc3ncccc23)cc1`, the IC50 in [1] came to 0.027 µM.

As to `c1ccc(CNc2cnc3ccccc3n2)cc1`, in series [1], the IC50 is more than 10 µM.

In turn, `c1ccc(Cc2nnc(Nc3ccccc3)o2)cc1` had an IC50 in series [1] of more than 10 µM.

As to `c1ccc(-c2cccc(Nc3noc4ccccc34)c2)cc1`, it took 0.96 µM to reach half-maximal inhibition in series [1] (IC50).

In [1], `FC(F)(F)Oc1ccccc1Nc1noc2ccccc12` had a half-inhibitory concentration (IC50) of 5.2 µM.

With `FC(F)(F)c1cccc(CNc2cc(-c3ccccc3)ncn2)c1`, the IC50 in series [1] was more than 10 µM.

For the compound `FC(F)(F)c1ccc(Nc2noc3cc(-c4cccc(C(F)(F)F)c4)ccc23)cc1`, the IC50 in series [1] is 0.47 µM; in series [2] it was 0.57 µM.

For the compound `FC(F)(F)c1ccc(Nc2noc3ccncc23)cc1`, 0.34 µM corresponded to half-maximal inhibition in series [1] (IC50).

The compound `c1ccc(CNc2nnc(-c3ccccc3)o2)cc1` came in with a 50% inhibitory concentration (IC50) in [1] of more than 10 µM.

`c1ccc(CNc2nnc(Cc3ccccc3)o2)cc1` yielded an IC50 in series [1] of more than 10 µM.

Turning to `c1ccc2cc(Nc3noc4ccccc34)ccc2c1`, the 50% inhibitory concentration (IC50) in series [1] was determined as 1.2 µM.

In [1], `FC(F)(F)c1ccc(Nc2cc(-c3ccccc3)on2)cc1` displayed a half-inhibitory concentration (IC50) of more than 10 µM.

Compound `FC(F)(F)c1ccc(CNc2noc3ccccc23)cc1` displayed an IC50 in series [1] of 1.2 µM.

`c1ccc(CNc2cc(-c3ccccc3)ccn2)cc1` registered an IC50 in series [1] of more than 10 µM.

Consider `FC(F)(F)c1ccc(Nc2noc3cc(-c4ccccc4C(F)(F)F)ccc23)cc1`, for which the IC50 in [1] turned out to be 0.008 µM; in [2], 0.07 µM.

With `FC(F)(F)c1ccccc1Nc1noc2ccccc12`, the midpoint of inhibition in [1], the IC50, lay at 0.96 µM.

Compound `c1ccc(CNc2nc3ccccc3s2)cc1` showed an IC50 in series [1] of more than 10 µM.

Regarding `FC(F)(F)c1ccc(Nc2noc3ccccc23)cc1`, the values for the concentration for half-maximal inhibition (IC50) in series [1] and in [2] were 0.025 µM and 0.076 µM, respectively.

With `c1ccc(CNc2nc3ccccc3o2)cc1`, the IC50 in [1] is more than 10 µM.

Take `FC(F)(F)c1ccc(Nc2noc3cnccc23)cc1`: in series [1], the IC50 worked out at 0.031 µM.

As to `FC(F)(F)c1ccc(Nc2noc3c(-c4ccc5[nH]ccc5c4)cccc23)cc1`, the IC50 in series [1] was found to be 0.008 µM; in [2], 0.041 µM.

In series [1], `FC(F)(F)c1nnc(Nc2ccccc2)o1` had an IC50 of 2 µM.

Regarding `FC(F)(F)Oc1cccc(Nc2noc3ccccc23)c1`, the IC50 in series [1] and in [2] was 0.16 µM throughout.

Regarding `FC(F)(F)c1ccc(Nc2noc3ccc(C(F)(F)F)cc23)cc1`, the concentration for half-maximal inhibition (IC50) in series [1] turned out to be 0.04 µM; in series [2], 1.5 µM.

The compound `FC(F)(F)c1ccc(Nc2nsc3ccccc23)cc1` yielded an IC50 in series [1] of 2.5 µM.

For `FC(F)(F)c1ccc(Nc2noc3c(-c4ccccc4C(F)(F)F)cccc23)cc1`, the IC50 in series [1] came to 0.004 µM; in series [2], 0.079 µM.

In turn, `FC(F)(F)c1ccc(Nc2n[nH]c3ccccc23)cc1` showed an IC50 in series [1] of more than 10 µM.

Compound `FC(F)(F)c1ccc(Nc2noc3cccnc23)cc1` registered an IC50 in [1] of 1.1 µM.

For `FC(F)(F)c1ccc(Nc2noc3c(-c4cccc(C(F)(F)F)c4)cccc23)cc1`, the IC50 amounted to 0.01 µM in [1] and 0.13 µM in series [2].

Take `FC(F)(F)Oc1ccc(Nc2noc3ccccc23)cc1`: the IC50 was 0.06 µM in [1] and 0.17 µM in series [2].

For the compound `FC(F)(F)c1ccc(Nc2noc3cc(-c4cccnc4)ccc23)cc1`, the IC50 is 0.023 µM in series [1] and 0.02 µM in series [2].

As for `FC(F)(F)c1ccc(Nc2noc3cc(-c4ccncc4)ccc23)cc1`, the values for the IC50 in series [1] and in series [2] were 0.058 µM and 0.019 µM, respectively.

On to `FC(F)(F)c1ccc(Nc2noc3cc(-c4cccc5cnccc45)ccc23)cc1`, for which the IC50 came to 0.019 µM in series [1] and 0.03 µM in [2].

For the compound `c1ccc(-c2ccc(Nc3noc4ccccc34)cc2)cc1`, the IC50 in series [1] is 0.17 µM; in series [2], 0.74 µM.

The compound `FC(F)(F)c1ccc(Nc2noc3cc(C(F)(F)F)ccc23)cc1` had an IC50 in [1] of 0.018 µM.

As for `c1ccc(CNc2cnc(-c3ccccc3)cn2)cc1`, in [1], the IC50 is more than 10 µM.

Consider `c1ccc(CNc2ccc(-c3ccccc3)cn2)cc1`, for which the half-maximal inhibitory concentration (IC50) in series [1] was more than 10 µM.

For `FC(F)(F)c1ccc(Nc2noc3c(C(F)(F)F)cccc23)cc1`, the half-maximal inhibitory concentration (IC50) was found to be 0.004 µM in series [1], 0.127 µM in series [2] and 1.2 µM in [7]. In [3], this compound displayed a bioavailability of 98%. For the same compound, in series [4], the clearance amounted to 1.8 L/h/kg. The Vd in series [5] was found to be 7 L/kg. In series [6], this compound gave a half-life of 5.9 h. In addition, the Fu with Plasma [8] worked out at 0.9%; in the series with Plasma [9], 0.7%.
